Experimental data: ChEMBL document CHEMBL1129970, “Biologically active conformer of the effector region of human C5a and modulatory effects of N-terminal receptor binding determinants on activity” (J Med Chem, 1997)

Assays:
Homo sapiens [1] = organism: Homo sapiens; assay: Relative potency of peptide for human fetal artery was determined; type: functional
Outline: (§1)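 Human fetal artery smooth muscle contraction; full dose–response curves for recombinant human C5a or each peptide in the same tissue preparation. EC50 is the concentration giving 50% of the maximal response, read relative to the C5a maximum. pD2 = −log EC50 (M), averaged per peptide ± SE. Log potency ratio pD2(C5a) − pD2(peptide) is computed within each experiment. Relative potency = antilog(−Δ) × 100.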

Homo sapiens [2] = organism: Homo sapiens; assay: Spasmogenic activity was measured by the ability to induce smooth muscle contraction in human fetal artery; type: functional, Muscle tissue; outline: as §1
Homo sapiens [3] = organism: Homo sapiens; assay: Tested for the ability to stimulate beta-glucuronidase release from human polymorphonuclear cells (PMN) (n=4); type: functional
Outline: (§2)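 Human PMNs pretreated with cytochalasin B (5 μg/mL, 10 min, 37 °C), then 10⁶ cells stimulated for 60 min at 37 °C. β-Glucuronidase in the supernatant is assayed with 0.01 M p-nitrophenyl β-D-glucuronide (0.1 M acetate, pH 4, 18 h) in triplicate. Reaction stopped with glycine pH 10 and read at 415 nm. pD2 is taken from dose–response curves against the C5a EC50. Efficacy is given relative to C5a maximum (100%).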

Homo sapiens [4] = organism: Homo sapiens; assay: Relative potency of peptide to stimulate beta-glucuronidase release from human polymorphonuclear cells (PMN) (n=4); type: functional; outline: as §2
Homo sapiens [5] = organism: Homo sapiens; assay: Log potency ratio [log IC50(C5a)-log IC50(peptide)] was determined in human polymorphonuclear cells (PMN) (n=3); type: functional
Outline: (§3)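 Competition binding on freshly isolated intact human PMNs (0.25 × 10⁶) with 20 pM [¹²⁵I]C5a plus unlabeled C5a or peptide. Buffer is 50 mM HEPES, 1 mM CaCl₂, 5 mM MgCl₂, 0.5% BSA. Incubation 60 min at 4 °C, then filtration, ice-cold washes and gamma counting, triplicates. Nonspecific binding defined with 1 mM peptide or 100 nM C5a. Relative affinity = antilog[−(log IC50 C5a − log IC50 peptide)] × 100. The potency/binding ratio is EC50 divided by the binding IC50.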

Homo sapiens [6] = organism: Homo sapiens; assay: Log potency ratio [pD2(C5a)-pD2(peptide)] was determined for human polymorphonuclear cells (PMN) (n=4); type: functional; outline: as §2
Homo sapiens [7] = organism: Homo sapiens; assay: Relative affinity for PMN receptor (n=3); type: functional; outline: as §3
Homo sapiens [8] = organism: Homo sapiens; assay: Maximum efficacy relative to C5a (100%) for human polymorphonuclear cells (PMN) was determined (n=4); type: functional; outline: as §2
Homo sapiens [9] = organism: Homo sapiens; assay: (§4) Selectivity of peptide was determined from antilog[pD2(fetal artery)-pD2 (PMN enzyme release)] (n=10); type: functional
Outline: (§5)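 Selectivity = antilog[pD2(fetal artery) − pD2(PMN β-glucuronidase release)]. pD2 values come from full dose–response curves in each assay, each generated alongside C5a.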

Homo sapiens [10] = organism: Homo sapiens; assay: Log potency ratio [pD2(C5a)-pD2(peptide)] was determined in human fetal artery; type: functional; outline: as §1
Homo sapiens [11] = organism: Homo sapiens; assay: Ratio of concentration agonist potency (EC50) to concentration inhibiting [125I]C5a binding (n=3); type: functional; outline: as §3
Homo sapiens [12] = organism: Homo sapiens; assay: Effective concentration to induce smooth muscle contraction in human fetal artery; type: functional; conditions: Muscle tissue; outline: as §1
Homo sapiens [13] = organism: Homo sapiens; assay: Effective concentration to stimulate beta-glucuronidase release from human polymorphonuclear cells (PMN) (n=4); type: functional; outline: as §2
Homo sapiens [14] = organism: Homo sapiens; assay: Log potency ratio [pD2(C5a)-pD2(peptide)] was determined in human polymorphonuclear cells (PMN) (n=4); type: functional; outline: as §2
[15] = as §4; type: functional; outline: as §5
[16] = Selectivity of peptide was determined from antilog[pD2(fetal artery)-pD2 (PMN enzyme release)] (n=11); type: functional; outline: as §5

SMILES | Potency (Homo sapiens [1]) | pD2 (Homo sapiens [2]) | pD2 (Homo sapiens [3]) | Potency (Homo sapiens [4]) | C5a max (Homo sapiens [8]) | Mean log concentration ratio (Homo sapiens [10]) | EC50 (Homo sapiens [12]) | EC50 (Homo sapiens [13]) | further results
CSCC[C@H](NC(=O)[C@@H]1CCCN1C(=O)[C@H](CCCCN)NC(=O)[C@H](Cc1ccccc1)NC(=O)[C@H](CO)NC(=O)[C@H](Cc1ccc(O)cc1)NC(=O)CCCCCN)C(=O)N1CCC[C@H]1C(=O)N[C@@H](CC(C)C)C(=O)N[C@H](C)C(=O)N[C@@H](CCCN=C(N)N)C(=O)O | 16% | 7.16 | 5.51 | 1.2% | 180% | 0.79 |  |  | Mean log concentration ratio (Homo sapiens [5]): 4.33; Mean log concentration ratio (Homo sapiens [6]): 1.9; C5a affinity (Homo sapiens [7]): 0.005%; Selectivity (Homo sapiens [9]): 45; Ratio (Homo sapiens [11]): 0.6
CSCC[C@H](NC(=O)[C@@H]1CCCN1C(=O)[C@H](CCCCN)NC(=O)[C@H](Cc1ccccc1)NC(=O)[C@H](CO)NC(=O)[C@H](Cc1ccc(O)cc1)NC(=O)CCCCCNC(=O)[C@H](CCCCN)NC(=O)CNC(=O)[C@@H](N)CCCCN)C(=O)N1CCC[C@H]1C(=O)N[C@@H](CC(C)C)C(=O)N[C@H](C)C(=O)N[C@@H](CCCN=C(N)N)C(=O)O [listing 1 of 2 here] |  |  |  |  |  |  | 100 nM | 4900 nM | 
CSCC[C@H](NC(=O)[C@@H]1CCCN1C(=O)[C@H](CCCCN)NC(=O)[C@H](Cc1ccccc1)NC(=O)[C@H](CO)NC(=O)[C@H](Cc1ccc(O)cc1)NC(=O)CCCCCNC(=O)[C@H](CCCCN)NC(=O)CNC(=O)[C@H](CCCCN)NC(=O)CNC(=O)[C@@H](N)CCCCN)C(=O)N1CCC[C@H]1C(=O)N[C@@H](CC(C)C)C(=O)N[C@H](C)C(=O)N[C@@H](CCCN=C(N)N)C(=O)O |  |  |  |  |  |  | 100 nM | 6700 nM | 
CSCC[C@H](NC(=O)[C@@H]1CCCN1C(=O)[C@H](CCCCN)NC(=O)[C@H](Cc1ccccc1)NC(=O)[C@H](CO)NC(=O)[C@H](Cc1ccc(O)cc1)NC(=O)CCCCCNC(=O)[C@H](CCCCN)NC(=O)CNC(=O)[C@@H](N)CCCCN)C(=O)N1CCC[C@H]1C(=O)N[C@@H](CC(C)C)C(=O)N[C@H](C)C(=O)N[C@@H](CCCN=C(N)N)C(=O)O [listing 2 of 2 here] | 11% | 6.98 | 5.31 | 1% | 156% | 0.97 |  |  | Mean log concentration ratio (Homo sapiens [14]): 1.99; Selectivity [15]: 47
CSCC[C@H](NC(=O)[C@@H]1CCCN1C(=O)[C@H](CCCCN)NC(=O)[C@H](Cc1ccccc1)NC(=O)[C@H](CO)NC(=O)[C@H](Cc1ccc(O)cc1)NC(=O)CCCCCNC(=O)[C@H](Cc1c[nH]c2ccccc12)NC(=O)[C@@H](N)CC(=O)O)C(=O)N1CCC[C@H]1C(=O)N[C@@H](CC(C)C)C(=O)N[C@H](C)C(=O)N[C@@H](CCCN=C(N)N)C(=O)O |  |  |  |  |  |  | 200 nM | 7200 nM | 
CSCC[C@H](NC(=O)[C@@H]1CCCN1C(=O)[C@H](CCCCN)NC(=O)[C@H](Cc1ccccc1)NC(=O)[C@H](CO)NC(=O)[C@H](Cc1ccc(O)cc1)NC(=O)CNC(=O)CNC(=O)CNC(=O)[C@H](CCCCN)NC(=O)CNC(=O)[C@H](CCCCN)NC(=O)CNC(=O)[C@@H](N)CCCCN)C(=O)N1CCC[C@H]1C(=O)N[C@@H](CC(C)C)C(=O)N[C@H](C)C(=O)N[C@@H](CCCN=C(N)N)C(=O)O [listing 1 of 2 here] |  |  |  |  |  |  | 70 nM | 2000 nM | 
CSCC[C@H](NC(=O)[C@@H]1CCCN1C(=O)[C@H](CCCCN)NC(=O)[C@H](Cc1ccccc1)NC(=O)[C@H](CO)NC(=O)[C@H](Cc1ccc(O)cc1)NC(=O)CNC(=O)CNC(=O)CNC(=O)[C@H](CCCCN)NC(=O)CNC(=O)[C@H](CCCCN)NC(=O)CNC(=O)[C@@H](N)CCCCN)C(=O)N1CCC[C@H]1C(=O)N[C@@H](CC(C)C)C(=O)N[C@H](C)C(=O)N[C@@H](CCCN=C(N)N)C(=O)O [listing 2 of 2 here] | 15% | 7.14 | 5.71 | 1.8% | 177% | 0.83 |  |  | Mean log concentration ratio (Homo sapiens [14]): 1.74; Selectivity [16]: 27
CSCC[C@H](NC(=O)[C@@H]1CCCN1C(=O)[C@H](CCCCN)NC(=O)[C@H](Cc1ccccc1)NC(=O)[C@H](CO)NC(=O)[C@H](Cc1ccc(O)cc1)NC(C)=O)C(=O)N1CCC[C@H]1C(=O)N[C@@H](CC(C)C)C(=O)N[C@H](C)C(=O)N[C@@H](CCCN=C(N)N)C(=O)O |  |  |  |  |  |  | 100 nM | 9300 nM | 
